From ChEMBL document CHEMBL4513216, “Probing the Open Global Health Chemical Diversity Library for Multistage-Active Starting Points for Next-Generation Antimalarials” (ACS Infect Dis, 2020)

Test: Toxicity liver stage against HepG2, at 10uM
Assay type: cell-based
Set-up: test concentration 10 uM, cell line HepG2-A16-CD81EGFP
Conditions: human, HepG2-A16-CD81EGFP cells; read-out: INHIBITION
Summary of the method: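 Uninfected HepG2-A16-CD81EGFP cells, 3 × 10^3 per well, 1536-well, plated on prespotted compound at 10 μM final, parasite-free screening media added to match infected plates; puromycin 10 μM positive, DMSO 0.5% negative; run in parallel with 48 h PbLuc assay at 37 °C, 5% CO2; viability by CellTiter-Glo luminescence, normalized to controls.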

Row | SMILES | cytotoxicity at 10 µM
1 | CC(=O)N1CC(c2ncn(C(C)C)n2)c2cc(C(=O)NC(C)C)ccc21 (stereo not given) | 8.22%
2 | O=C(c1ccco1)N1CCc2onc(CN3CCCC3)c2C1 | 4.38%
3 | O=C(c1ccccn1)N1CC[C@H]2C(=O)N(c3ccsc3)CCO[C@H]2C1 | 11.6%
4 | Cc1cnc(C(=O)N2CCC3(CC2)C(=O)NCCN3CC(C)C)cn1 | 8.52%
5 | CCc1c(C)nn2c(O)cc(C3CCN(C(=O)C4CC4)C3)nc12 (stereo not given) | 1.97%
6 | CC(C)N1CCC(c2n[nH]cc2-c2ccnc(N)c2)C1 (stereo not given) | 2.16%
7 | C1CC(CN2CCCCC2C2OCCO2)C1 (stereo not given) | -12.8%
8 | Cc1cc(N(Cc2cccs2)C2CC2)n2nc(C(F)(F)F)nc2n1 | -2.1%
9 | OC(c1cnn(-c2ccccc2)c1)C(F)(F)F (stereo not given) | -3.75%
10 | COc1cccc(CC2CCCN2Cc2nccn2C)c1 (stereo not given) | -6.16%
11 | COCC1CCCN(c2cncc(OCc3ccccc3)n2)C1 (stereo not given) | -4.08%
12 | COC(=O)CC(NC(=O)CCn1cccn1)c1ccc(C)cc1 (stereo not given) | 3.28%
13 | Cc1cc(C)cc(C(C)NCc2nnc(C)s2)c1 (stereo not given) | -5.77%
14 | COc1cc(CNC(=O)COC2CCCCC2)ccc1O | 6.81%
15 | COCCN(CC(F)F)c1cc(COC)nc2ncnn12 | 9.08%
16 | CC(C)(C)C(NC(=O)CCS(C)(=O)=O)c1ccc(F)cc1F (stereo not given) | -0.189%
17 | Cc1noc(NCc2ccc(F)cc2)n1 | -5.92%
18 | Cc1cc(C2CCCN(Cc3ncc(C(C)C)o3)C2)n[nH]1 (stereo not given) | 4.29%
19 | CN(C)c1cccc(C2CCCN2Cc2nnnn2C2CC2)c1 (stereo not given) | 5.15%
20 | COc1cc(CNCCc2cc(F)cc3c2OCOC3)cc(OC)c1 | -1.51%
21 | Cc1ccc(CN(C)C(=O)c2cccc(NC(N)=O)c2)o1 | 14.2%
22 | O=C(NS(=O)(=O)c1cnn(-c2ccccc2F)c1)c1ccco1 | -8.86%
23 | Cc1ccc(N(C)Cc2nnnn2C2CC2)c(C)c1 | 8.81%

Row | SMILES | cytotoxicity at 10 µM
24 | Cc1cc(NC(=O)CSc2nc(=O)ccn2C(C)C)no1 | 0.841%
25 | COC(=O)CCCNC(=O)Nc1ccccc1OC | 6.45%
26 | N#Cc1cc(F)ccc1Cn1cnc(C2CCC2)cc1=O | -5.32%
27 | CCc1nc(CC(=O)NCC2(C(N)=O)CCOCC2)cs1 | -9.92%
28 | CCS(=O)(=O)N1CCCn2c(nc(CN3CCCC3)cc2=O)C1 | 1.88%
29 | CN(C)[C@@H]1CCN(S(C)(=O)=O)[C@H]1Cc1ccccc1 | 11.7%
30 | CN1Cc2ccccc2CC2(CCN(C(=O)N3CCOCC3)CC2)C1=O | 1.02%
31 | CCN1Cc2ccccc2CC2(CCN(C)CC2)C1=O | 14.3%
32 | OC1(CN2CCCC2)COCCN(c2nnc(-c3ccccc3)s2)C1 (stereo not given) | -10.1%
33 | CCc1nc(CN(C)C(=O)c2cc(NC(C)=O)ccc2Cl)no1 | -1.71%
34 | COC(=O)c1cc2n(n1)CCCN(C(=O)Cc1c[nH]c3ccccc13)C2 | 2.61%
35 | CCOC(=O)N1CCC(NCC2CCN(c3cnn(C)c(=O)c3)C2)CC1 (stereo not given) | 8.39%
36 | CCCN(CCO)C(=O)C1CCC(=O)N(Cc2ccc(Cl)cc2)C1 (stereo not given) | 10.4%
37 | Cc1cc2nc(-c3ccccc3)cc(NCC3CCCOC3)n2n1 (stereo not given) | -3.54%
38 | COCc1cc(NCCc2ccccn2)n2nccc2n1 | -0.464%
39 | Cc1noc(C)c1CN1CC[C@@H]2O[C@@H](COCC3CC3)CC[C@@H]21 | 6.46%
40 | CN(C)C(=O)CN1CC[C@]2(CN(CC3CC3)C[C@H]2c2ccccc2)C1=O | 1.46%
41 | COc1ccc(CN2CCO[C@@H]3C[C@@H](C(=O)NC(C)C)C[C@H]32)cc1 | 8.31%
42 | Cc1ccc(NCc2cn3c(n2)CN(Cc2ccoc2)CC3)nn1 | 9.43%
43 | O=C(c1cc[nH]n1)N1CC[C@@H]2CN(Cc3ccncc3)S(=O)(=O)[C@@H]2CC1 | 10.5%
44 | COCCC(=O)N1C[C@H]2CN(Cc3cccc(C)n3)C(=O)[C@H]2C1 | 4.4%
45 | CC(C)n1nc(CN2CCCCC2)c2c1CN(C(=O)c1ccno1)C2 | 4.19%
